This note sets out measurements from the array DNA melting data of Ke et al. (doi:10.1101/2024.01.08.574731).

A short description of series [1]: folding enthalpy; higher = less favourable; fluorescence melt of hairpins on a sequencing array, two-state fit. Particulars: sodium 0.088 M. An outline of the steps:
(§1)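 Bootstrapped two-state fits yielded melting temperature and folding enthalpy for library hairpins. Cy3 fluorescence, with annealed Cy3 and quencher oligos, was imaged on a sequenced MiSeq flow cell in 50 mM Na-HEPES pH 8.0, 25 mM NaCl in 2.5 °C steps up to 60 °C, and normalised to pre-quench Cy3 and to control constructs. Four replicates were combined by inverse variance, and fitted temperatures were raised by 9.35 °C to match UV melts.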

The nature of series [2]: melting temperature; fluorescence melt of hairpins on a sequencing array, two-state fit, raised by 9.35 °C to match UV melts. As to conditions: sodium 0.088 M. Summed up: as §1

For GTTCAGCGAAAGCTTAAC (((.(((....))).))), the folding enthalpy in series [1] is -30.2 kcal/mol. The Tm in series [2] amounted to 40.9 °C.
Taken in the same sequence, the figures for GTGCTACGAAAGTACAC (((.(((....)))))) were -25.5 kcal/mol and 45.3 °C.
Take GTACATCGAAAGATTAC (((.(((....)))))): the folding enthalpy in series [1] was -20.3 kcal/mol. For the same sequence, the Tm in series [2] was 32.1 °C.
Regarding GAAACACGAAAGTGGTTC (((.(((....))).))), the folding enthalpy in series [1] was -44.3 kcal/mol. In addition, in series [2], the Tm is 55 °C.
Consider GCTCCGCGAAAGCGCAGC (((.(((....))).))), for which the folding enthalpy in series [1] is -29.8 kcal/mol. For the same sequence, the Tm in series [2] is 45.5 °C.
As for GTTGCGCGAAAGCGGAAC (((.(((....))).))), in series [1], the folding enthalpy is -30.9 kcal/mol. In series [2], the Tm is 67.6 °C.
On the same counts, the results for GAATTACGAAAGTATTTC (((.(((....))).))) are -19.6 kcal/mol and 35.2 °C.
Taken in the same sequence, the figures for GCGAGCTTCGC ((((...)))) were -18.5 kcal/mol and 49 °C.
On to GTCCTTCGAAAGAAAGAC (((.(((....))).))), for which the folding enthalpy in series [1] is -19.1 kcal/mol. In series [2], the Tm came to 34.4 °C.
As to GTAGGCACGAAAGTGTAC (((..(((....)))))), the folding enthalpy in series [1] is -13.6 kcal/mol. Moreover, the Tm in series [2] stood at 29.8 °C.
Turning to GATCATCTAATGATC ((((((...)))))), the folding enthalpy in series [1] is -34.5 kcal/mol. Besides, the Tm in series [2] came to 47.2 °C.
On the same counts, the results for GGTACTGGAAACAGTGTC (..((((....))))..) are -13.9 kcal/mol and 28.9 °C.
Taken in the same sequence, the figures for GGCCTCGAAAGAGTGGCC ((((((....)))..))) were -36.6 kcal/mol and 54.4 °C.
On the same counts, the results for GATGGTGGAAACACTGTC ((..(((....)))..)) are -15.5 kcal/mol and 35.8 °C.
Regarding GACTGTGGAAACGTAGTC ((((..(....)..)))), the folding enthalpy in series [1] was -17.5 kcal/mol. The Tm in series [2] worked out at 34.8 °C.
Taken in the same sequence, the figures for GTGAACGAAAGTTTCAC ((((((....))).))) were -22 kcal/mol and 47.9 °C.
GGCTTACGAAAGTAGCC (((.(((....)))))): in series [1], the folding enthalpy is -34.1 kcal/mol. Further, in series [2], the Tm came out at 55.5 °C.
On the same counts, the results for GATCCGACCGCGGATC ((((((....)))))) are -34.6 kcal/mol and 56.8 °C.
Taken in the same sequence, the figures for GACACGGGAAACTGTGTC (((((.(....).))))) were -42.2 kcal/mol and 53.5 °C.
Taken in the same sequence, the figures for GGGTGGGGAAACTCACCC (((((.(....).))))) were -49.8 kcal/mol and 55.4 °C.
Regarding GCGTACGAAAGTATGCGC ((((((....)))..))), the folding enthalpy in series [1] was -37.5 kcal/mol. Also, in series [2], the Tm amounted to 58.4 °C.
Taken in the same sequence, the figures for GATCGGACGCCGATC ((((((...)))))) were -37.4 kcal/mol and 53.6 °C.
As for CAAATGAAAATTTG (((((....))))), in series [1], the folding enthalpy was -12.8 kcal/mol. Moreover, the Tm in series [2] turned out to be 32.8 °C.
On the same counts, the results for GATCCCCTAAGGGATC ((((((....)))))) are -39.1 kcal/mol and 63.2 °C.
With GCATGACGAAAGTCCTGC (((.(((....))).))), the folding enthalpy in series [1] is -34.5 kcal/mol. Besides, the Tm in series [2] worked out at 51 °C.
On the same counts, the results for GCGGGTGGAAACATCCGC ((((.((....)).)))) are -43 kcal/mol and 64 °C.
On the same counts, the results for GATCGACGTCTCGATC ((((((....)))))) are -42.3 kcal/mol and 50 °C.
Consider GATCAAGTCGTTGATC ((((((....)))))), for which the folding enthalpy in series [1] is -39.2 kcal/mol. The Tm in series [2] was found to be 48 °C.
Turning to GATCACAGCTGTGATC ((((((....)))))), in series [1], the folding enthalpy was -41.9 kcal/mol. Also, the Tm in series [2] was determined as 59 °C.
In the case of GATCCCATGGGGGATC ((((((....)))))), in series [1], the folding enthalpy was -32.4 kcal/mol. Further, the Tm in series [2] amounted to 60.1 °C.
On the same counts, the results for GCTAGGCGAAAGCGTGGC ((.(.((....)).).)) are -19.5 kcal/mol and 49.8 °C.
Taken in the same sequence, the figures for GATCACTCTCGTGATC ((((((....)))))) were -41.8 kcal/mol and 55.7 °C.
On the same counts, the results for GGCTTGGGAAACCGAGTC (.((.((....)).)).) are -27.4 kcal/mol and 41.5 °C.
On to GTAAGCCGAAAGGCGTAC (((.(((....))).))), for which, in series [1], the folding enthalpy is -14.1 kcal/mol. The Tm in series [2] is 54.4 °C.
As for GATCTTTGATAAGATC ((((((....)))))), in series [1], the folding enthalpy is -25.5 kcal/mol. Further, the Tm in series [2] was determined as 42.6 °C.
On the same counts, the results for CGCATCGGAAACGAGGCG (((.(((....))).))) are -44.1 kcal/mol and 61.4 °C.
Take GATCACACCGGTGATC ((((((....)))))): the folding enthalpy in series [1] is -39.3 kcal/mol. In addition, the Tm in series [2] stood at 57.3 °C.
On the same counts, the results for GCGGGGGCCCGC ((((....)))) are -38.8 kcal/mol and 56 °C.
Taken in the same sequence, the figures for GGTTGGACGAAAGTCACC (((..(((....)))))) were -12.2 kcal/mol and 34.1 °C.
On the same counts, the results for GGTCCTCGAAAGAGCACC (((.(((....))).))) are -27.1 kcal/mol and 38.5 °C.
Take GCAAATTCGAAAGAATGC (((..(((....)))))): the folding enthalpy in series [1] was -18.4 kcal/mol. For the same sequence, the Tm in series [2] stood at 35.8 °C.
For the sequence GCACTACGAAAGTACTGC (((.(((....))).))), the folding enthalpy in series [1] is -26.9 kcal/mol. In addition, the Tm in series [2] was 37.6 °C.
Taken in the same sequence, the figures for GACACCGGAAACGGTGCC (.(((((....))))).) were -13.4 kcal/mol and 48.8 °C.
On the same counts, the results for GCCCTTCGAAAGAATGGC (((.(((....))).))) are -34.3 kcal/mol and 47.4 °C.
Regarding TCGTAGAAATACGA (((((....))))), the folding enthalpy in series [1] is -11.6 kcal/mol. Besides, the Tm in series [2] worked out at 41.3 °C.
Taken in the same sequence, the figures for GCTTAGCGAAAGCTTCGC ((..(((....)))..)) were -15 kcal/mol and 42.9 °C.
As to GATCCCCTCGGGATC ((((((...)))))), the folding enthalpy in series [1] was -35.6 kcal/mol. Also, in series [2], the Tm turned out to be 61.4 °C.
For GATCAATACCTTGATC ((((((....)))))), in series [1], the folding enthalpy is -34 kcal/mol. Also, in series [2], the Tm came out at 46.5 °C.
Taken in the same sequence, the figures for GTTGTCGAAAGACAAC ((((((....)))))) were -27.7 kcal/mol and 67.5 °C.
Taken in the same sequence, the figures for GTGCTTGGAAACAAGTAC ((.((((....)))).)) were -32.3 kcal/mol and 49.2 °C.
Taken in the same sequence, the figures for GCCTAGCGAAAGCTATGC ((.((((....)))).)) were -23.6 kcal/mol and 46.2 °C.
On to GCTGGGCGAAAGCCGTGC ((..(((....)))..)), for which the folding enthalpy in series [1] is -18.2 kcal/mol. For the same sequence, the Tm in series [2] is 47.6 °C.
In the case of GATCAACATATTGATC ((((((....)))))), the folding enthalpy in series [1] is -30.2 kcal/mol. Further, in series [2], the Tm stood at 42.6 °C.
For GAAGGTGGAAACACTTTC (((.(((....))).))), the folding enthalpy in series [1] was -24.9 kcal/mol. In series [2], the Tm amounted to 38 °C.
On the same counts, the results for GACACACGAAAGTGAGTC (((.(((....))).))) are -31 kcal/mol and 56.1 °C.
GGTCGTCGAAAGACACC (((.(((....)))))): the folding enthalpy in series [1] was -22.1 kcal/mol. For the same sequence, the Tm in series [2] stood at 52.1 °C.
